Where “and” joins values, the source holds several entries; their conditions need not be identical. Equal entries are not always repeated.
Assays:
[1] = test system: HEK-293T; assay: Multiplex assay against HEK293T; assay type: toxicity, cell-based; settings: human
In short: (§1)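 Per cents of healthy-nucleus cells form the tubulin, mitochondrial-mass and membrane-permeability phenotype values. Live cells were stained at seeding with Hoechst33342, BioTracker Green Microtubule Cytoskeleton Dye, MitoTracker Red and Annexin V Alexa Fluor 680. After compound addition they were imaged on a CQ1 microscope at 37°C and 5% CO2, and CellPathfinder machine-learning gating split them into Hoechst high-intensity objects or normal cells, normal cells into healthy, pyknosed or fragmented nuclei, and pyknosed cells into mitotic or apoptotic.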

[2] = test system: Fibroblast; assay: Multiplex assay against human fibroblast; assay type: toxicity, cell-based; in short: as §1
[3] = 24 h, 1 µM, compound concentration 1 uM
[4] = 24 h, 10 µM, compound concentration 10 uM
[5] = 48 h, 1 µM, compound concentration 1 uM
[6] = 48 h, 10 µM, compound concentration 10 uM
[7] = 12 h, 1 µM, compound concentration 1 uM
[8] = 12 h, 10 µM, compound concentration 10 uM

O=C1c2c(Br)c(Br)c(Br)c(Br)c2C(=O)N1c1ncc[nH]1
Population Mitochondria Different-Phenotype (%) [1, 3]: 13.29% and 6.25%
Population Mitotic Cells (%) [1, 3]: 92.71% and 79.41%
Population Normal (%) [1, 3]: 100%
Population Tubulin-Different-Phenotype (%) [1, 3]: 8.59% and 6.25%
Population Apoptotic (%) [1, 4]: 15.38% and 16.98%
Population Fragmented Nuclei (%) [1, 4]: 2.6% and 2.87%
Population Healthy Nuclei (%) [1, 4]: 81.63% and 36.21%
Population Hoechst High Intensity Objects (%) [1, 4]: 0%
Population Membrane Permeable-Phenotype (%) [1, 4]: 0.42% and 0%
Population Mitochondria Different-Phenotype (%) [1, 4]: 15.71% and 7.94%
Population Mitotic Cells (%) [1, 4]: 84.62% and 83.02%
Population Normal (%) [1, 4]: 100%
Population Tubulin-Different-Phenotype (%) [1, 4]: 7.64% and 3.17%
Population Apoptotic (%) [1, 5]: 5.76% and 12.5%
Population Fragmented Nuclei (%) [1, 5]: 3.26% and 4.05%
Population Healthy Nuclei (%) [1, 5]: 88.03% and 68.21%
Population Hoechst High Intensity Objects (%) [1, 5]: 0% and 2.26%
Population Membrane Permeable-Phenotype (%) [1, 5]: 3.85% and 1.69%
Population Mitochondria Different-Phenotype (%) [1, 5]: 10.61% and 18.64%
Population Mitotic Cells (%) [1, 5]: 94.24% and 87.5%
Population Normal (%) [1, 5]: 100% and 97.74%
Population Apoptotic (%) [1, 6]: 13.95% and 14.89%
Population Fragmented Nuclei (%) [1, 6]: 5.46% and 4.92%
Population Healthy Nuclei (%) [1, 6]: 88.11% and 79.67%
Population Hoechst High Intensity Objects (%) [1, 6]: 0% and 0.97%
Population Membrane Permeable-Phenotype (%) [1, 6]: 6.62% and 4.53%
Population Mitochondria Different-Phenotype (%) [1, 6]: 10.78% and 11.11%
Population Mitotic Cells (%) [1, 6]: 86.05% and 85.11%
Population Normal (%) [1, 6]: 100% and 99.03%
Population Pyknosed Nuclei (%) [1, 6]: 6.43% and 15.41%
Population Apoptotic (%) [2, 7]: 13.21% and 28%
Population Fragmented Nuclei (%) [2, 7]: 9.34% and 7.04%
Population Healthy Nuclei (%) [2, 7]: 61.54% and 81.22%
Population Hoechst High Intensity Objects (%) [2, 7]: 0%
Population Membrane Permeable-Phenotype (%) [2, 7]: 4.46% and 1.16%
Population Mitochondria Different-Phenotype (%) [2, 7]: 9.82% and 9.25%
Population Mitotic Cells (%) [2, 7]: 86.79% and 72%
Population Normal (%) [2, 7]: 100%
Population Pyknosed Nuclei (%) [2, 7]: 29.12% and 11.74%
Population Tubulin-Different-Phenotype (%) [2, 7]: 16.96% and 14.45%
Total Cell Count [2, 7]: 182 and 213
Population Apoptotic (%) [2, 8]: 10.81% and 15.56%
Population Fragmented Nuclei (%) [2, 8]: 9.5% and 3.32%
Population Healthy Nuclei (%) [2, 8]: 69.83% and 75.36%
Population Hoechst High Intensity Objects (%) [2, 8]: 0%
Population Membrane Permeable-Phenotype (%) [2, 8]: 6.4% and 1.89%
Population Mitotic Cells (%) [2, 8]: 89.19% and 84.44%
Population Normal (%) [2, 8]: 100%
Population Pyknosed Nuclei (%) [2, 8]: 20.67% and 21.33%
Population Tubulin-Different-Phenotype (%) [2, 8]: 10.4% and 27.67%
Total Cell Count [2, 8]: 179 and 211
Population Fragmented Nuclei (%) [2, 3]: 11.34% and 5.44%
Population Healthy Nuclei (%) [2, 3]: 70.62% and 82.01%
Population Hoechst High Intensity Objects (%) [2, 3]: 0%
Population Membrane Permeable-Phenotype (%) [2, 3]: 5.84% and 4.08%
Population Mitochondria Different-Phenotype (%) [2, 3]: 7.3% and 2.55%
Population Mitotic Cells (%) [2, 3]: 91.43% and 60%
Population Normal (%) [2, 3]: 100%
Population Pyknosed Nuclei (%) [2, 3]: 18.04% and 12.55%
Population Tubulin-Different-Phenotype (%) [2, 3]: 16.06% and 11.73%
Total Cell Count [2, 3]: 194 and 239
Population Apoptotic (%) [2, 4]: 11.11% and 20%
Population Fragmented Nuclei (%) [2, 4]: 13.13% and 3.29%
Population Healthy Nuclei (%) [2, 4]: 73.23% and 84.98%
Population Hoechst High Intensity Objects (%) [2, 4]: 0%
Population Membrane Permeable-Phenotype (%) [2, 4]: 3.45% and 5.52%
Population Mitochondria Different-Phenotype (%) [2, 4]: 4.14% and 7.18%
Population Mitotic Cells (%) [2, 4]: 88.89% and 80%
Population Normal (%) [2, 4]: 100%
Population Pyknosed Nuclei (%) [2, 4]: 13.64% and 11.74%
Population Tubulin-Different-Phenotype (%) [2, 4]: 11.72% and 23.2%
Total Cell Count [2, 4]: 198 and 213
Population Fragmented Nuclei (%) [2, 5]: 10% and 10.04%
Population Healthy Nuclei (%) [2, 5]: 84.21% and 84.56%
Population Hoechst High Intensity Objects (%) [2, 5]: 0%
Population Membrane Permeable-Phenotype (%) [2, 5]: 0.62% and 1.83%
Population Mitotic Cells (%) [2, 5]: 63.64% and 92.86%
Population Normal (%) [2, 5]: 100%
Population Pyknosed Nuclei (%) [2, 5]: 5.79% and 5.41%
Population Tubulin-Different-Phenotype (%) [2, 5]: 6.88% and 17.81%
Total Cell Count [2, 5]: 190 and 259
Population Fragmented Nuclei (%) [2, 6]: 12.8% and 3.12%
Population Healthy Nuclei (%) [2, 6]: 85.31% and 89.29%
Population Hoechst High Intensity Objects (%) [2, 6]: 0%
Population Membrane Permeable-Phenotype (%) [2, 6]: 1.11% and 2%
Population Normal (%) [2, 6]: 100%
Population Pyknosed Nuclei (%) [2, 6]: 1.9% and 7.59%
Total Cell Count [2, 6]: 211 and 224

Source: ChEMBL document CHEMBL5724801, “EUbOPEN Chemogenomics Library - Multiplex” (2024)
